PAFAH2 FP inh: PAFAH2 (human) inhibition. Q99487. recombinant PAFAH2, FP-rhodamine activity probe, fluorescence polarization. inhibition, % at 3.39 µM. actives 0.99% (n = 340,000). AID 492956;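 active means inhibition above the mean over all tested compounds plus 3 SD, cut at about 30% in these data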;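 further: inhibitors block probe labeling of enzyme so polarization drops; 0% = enzyme with DMSO and 100% = wells lacking PAFAH2 protein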
PAFAH1B3 FP inh: blocks human PAF acetylhydrolase 1B catalytic subunit 3 | recombinant PAFAH1B3, FP-rhodamine probe, fluorescence polarization | Q15102 | inhibition, % at 3.39 µM | AID 492972 | actives 0.28% (n = 340,000);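 active means inhibition above the screen-wide average of all tested compounds plus 3 SD, cut at about 25% in these data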;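 further: 0% = enzyme with DMSO only and 100% = wells lacking PAFAH1B3 protein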
pPAFAH inh: pPAFAH (human) enzyme inhibition | AID 463082 | recombinant pPAFAH, FP-rhodamine probe fluorescence polarization | Q13093 | actives 1.5% (n = 330,000) | inhibition, % at 3.39 µM;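 active means inhibition above the mean inhibition across the screen plus 3 SD, cut at about 25% in these data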;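 further: inhibitors block binding of the rhodamine activity-based probe so polarization drops; 0% = enzyme with DMSO and 100% = wells lacking pPAFAH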
ASAP1 inh: blocks human ASAP1-stimulated Arf1 GTP hydrolysis. Q9ULH1. GDP FP detection. inhibition, % at 16.5 µM. actives 0.19% (n = 360,000); in the data active means inhibition above about 25%;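 further: 0% = vehicle with enzyme and substrate and 100% = no enzyme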
Target sequence (Q9ULH1 325-724 limits assumed): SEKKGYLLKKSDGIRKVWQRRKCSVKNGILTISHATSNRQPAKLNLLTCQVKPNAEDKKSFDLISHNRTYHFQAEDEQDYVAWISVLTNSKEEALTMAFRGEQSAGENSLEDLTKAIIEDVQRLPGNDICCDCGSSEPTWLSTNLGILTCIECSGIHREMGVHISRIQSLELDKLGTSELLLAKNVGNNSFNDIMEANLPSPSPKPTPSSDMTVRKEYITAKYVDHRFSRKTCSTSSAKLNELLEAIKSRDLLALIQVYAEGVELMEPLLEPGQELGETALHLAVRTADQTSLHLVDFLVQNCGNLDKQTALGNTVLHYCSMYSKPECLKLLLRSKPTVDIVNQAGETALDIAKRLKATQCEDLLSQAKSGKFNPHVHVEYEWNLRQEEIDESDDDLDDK
PAFAH1B2 inh: blocks human PAF acetylhydrolase 1b catalytic subunit 2; P68402; recombinant PAFAH1B2, FP-rhodamine activity probe, fluorescence polarization; inhibition, % at 3.39 µM; actives 1.2% (n = 340,000); AID 492953;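 active means inhibition above the mean of all tested compounds plus 3 SD, cut at about 24% in these data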;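 further: 0% = enzyme with DMSO and 100% = wells lacking PAFAH1B2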
Target sequence (P68402 whole entry, looked up): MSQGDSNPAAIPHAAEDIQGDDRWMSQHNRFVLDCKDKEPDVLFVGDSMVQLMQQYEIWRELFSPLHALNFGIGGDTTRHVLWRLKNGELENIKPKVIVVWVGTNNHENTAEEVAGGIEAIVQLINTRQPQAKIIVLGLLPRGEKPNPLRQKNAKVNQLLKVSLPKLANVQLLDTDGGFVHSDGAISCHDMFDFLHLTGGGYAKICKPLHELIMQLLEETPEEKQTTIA
ARFGAP1 inh: inhibitors of rat ARFGAP1; inhibition, % at 16.5 µM; Q62848; actives 0.26% (n = 360,000); Arfgap1-stimulated ARF1 GTP hydrolysis, GDP FP detection;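 active means inhibition above a per-plate limit, mean inhibition of low control wells plus 3 SD, cut at about 25% in these data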;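 further: 0% = DMSO wells with enzyme and 100% = wells lacking Arfgap1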
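System: truncated rat Arfgap1 GAP domain / Medium: HEPES-based buffer, pH 7.5 / Also added: N-terminally truncated human ARF1-GTP substrate / Incubation: enzyme reaction 120 min at 25 °C after 20 min preincubation / Measured by: FP of antibody-bound GDP Alexa 633 tracer, ex 620/em 688 nm / Replicates: singlicate, each compound tested once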
PAFAH2 FP conf: PAFAH2 (human) inhibition, confirmed | shares compounds with PAFAH2 FP inh | recombinant PAFAH2, FP-rhodamine activity probe, fluorescence polarization | inhibition, % at 3.39 µM | actives 65% (n = 2,300);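 active means mean inhibition over three repeats above a set limit taken from the earlier primary screen, cut at about 30% in these data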;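 further: inhibitor blocks binding of rhodamine activity probe so polarization falls; 0% = enzyme with DMSO and 100% = wells lacking PAFAH2 protein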
* hit, by the source's call; . = no result given. Shown are actives, neighbours in structure and some others; about 2.8% of the full set was active somewhere.

SMILES	PAFAH2 FP inh	PAFAH1B3 FP inh	pPAFAH inh	ASAP1 inh	PAFAH1B2 inh	ARFGAP1 inh	PAFAH2 FP conf
CN(C)S(=O)(=O)n1cnc([C@@H]2[C@H]3C(=O)OC[C@@H]3C[C@@]23N=CN(Cc2ccccc2)C3=O)c1	40*	8	2	2	7	2	34*
Cc1cccc(NS(=O)(=O)c2ccc3c(c2)oc(=O)n3C)c1C	-2	2	.	0	0	1	.
CC(=O)Nc1ccc(NC(=O)C(C)O/N=C/c2cccc([N+](=O)[O-])c2)cc1 (centres undefined)	30*	4	6	-2	2	10	-3
COc1ccc(C(=O)O/N=C(\N)Cc2ccc(Cl)c(Cl)c2)cc1OC	90*	-3	9	5	-6	1	82*
O=C(COC(=O)c1ccc(O)cc1O)NC12CC3CC(CC(C3)C1)C2	75*	-2	12	2	12	6	60*
O=C(ON=C1CCN(c2ccc([N+](=O)[O-])cc2)CC1)c1ccccc1	90*	7	10	-5	6	-8	86*
Cc1cc(C(=O)OCC(=O)Nc2ccc(F)c(F)c2F)c(C)o1	52*	3	9	-12	6	-5	50*
CCN(c1ccc(NC(=O)COC(=O)c2cccs2)cc1)C(C)C	30*	5	11	-2	-6	0	19
O=C(COC(=O)c1ccco1)NC1CCCCC1	80*	-1	10	-12	-5	-3	68*
CC(=O)N1CCC(C(=O)N2c3ccccc3N=C(c3ccc(C(F)(F)F)cc3)C2C(=O)NC(C)(C)C)CC1 (centres undefined)	.	.	.	0	.	-3	.
CCc1cc(C(=O)O)c(NC(=O)/C=C/c2ccc(OC)cc2)s1	-2	7	17	1	20	6	.
O=C(COC(=O)/C=C/c1ccc(Cl)cc1Cl)NCCC1=CCCCC1	-4	3	5	-5	1	-2	.
O=C(COC(=O)c1ccc(CO)cc1)Nc1ccc(OC(F)F)cc1	82*	4	-6	3	2	5	74*
S=C(NCCCN1CCOCC1)Nc1ccc(N2CCOCC2)cc1	42*	12	6	6	10	3	4
CCC1(CC)SC(N)=NC1=O	0	12	.	-1	2	-10	.
CNC(=S)NNC(=O)CSCc1c(Cl)cccc1Cl	.	.	8	14	.	3	.
O=C(CCN1C(=O)/C(=C/c2ccc(F)cc2)SC1=S)Nc1cc([N+](=O)[O-])ccc1O	65*	8	5	11	6	4	69*
O=C(COC(=O)/C=C/c1ccccc1)Nc1ccccc1Br	64*	-3	9	5	3	-1	54*
Cc1cc(C)c(S(=O)(=O)N2CCN(C3CC(=O)N(c4ccccc4Cl)C3=O)CC2)c(C)c1 (centres undefined)	1	3	3	6	1	-2	.
CCOc1cc(/C=C2\SC(=NC)N(C)C2=O)cc(Cl)c1OC(C)=O	-5	4	-1	12	2	4	.
C/C=C/C(=O)OCC(=O)Nc1cccc(Br)c1	82*	2	5	-3	1	9	73*
Nc1cccc(C(=O)OCC(=O)NC2CCCc3ccccc32)c1 (centres undefined)	53*	4	11	7	-3	-2	28
CC(C)(C)OC(=O)N[C@H]1C=C[C@@H](CC(=O)OCC(F)(F)F)C1	.	.	.	15	.	14	.
COC(=O)C1=C(C)N(Cc2cccc(C(F)(F)F)c2)C(=NCc2ccc(C(F)(F)F)cc2)NC1c1ccc(F)cc1 (centres undefined)	.	.	.	5	.	20	.
Cc1cccc(C(=O)NNC(=O)c2ccccc2O)c1	35*	-1	2	-6	4	2	16
SMILES	PAFAH2 FP inh	PAFAH1B3 FP inh	pPAFAH inh	ASAP1 inh	PAFAH1B2 inh	ARFGAP1 inh	PAFAH2 FP conf
CCn1c2ccccc2c2cc(/C=N/NC(=O)c3ccc(O)cc3)ccc21	-19	-18	-6	3	-5	15	.
CC1=NN(C(N)=S)C(=O)C1N=Nc1ccc(C)c(Br)c1 (centres undefined)	42*	11	4	5	8	-6	33*
O=C(COC(=O)C12CC3CC(CC(C3)C1)C2)NC12CC3CC(CC(C3)C1)C2	90*	1	23	9	14	1	86*
Cc1ccccc1S(=O)(=O)Cc1ccc(C(=O)NCc2ccco2)o1	1	2	9	16	6	6	.
Cc1cccc(C(=O)OCC(=O)NC(C)CCc2ccccc2)c1 (centres undefined)	46*	3	7	8	0	3	31*
COc1cccc(OC)c1NC(=O)C1CCCN1C(=O)Nc1ccccc1Cl (centres undefined)	-5	8	.	4	-3	2	.
O=C(COC(=O)/C=C/c1ccco1)Nc1ccc(F)cc1Cl	63*	2	1	3	6	6	46*
Cn1c(C(=O)OCC(=O)NCc2ccco2)cc2sccc21	45*	19	14	11	-5	-9	22
CC(C)NC(=O)c1cc(C2CCCCN2C(=O)c2ccccc2)on1 (centres undefined)	.	.	.	9	.	1	.
O=C(COC(=O)c1ccc(O)cc1)Nc1cccc(S(=O)(=O)NC2=NCCCCC2)c1	39*	2	5	5	3	-8	43*
COc1ccc(C2CC2/C(C)=N/OC(=O)c2cccs2)cc1 (centres undefined)	-5	4	0	-15	-4	5	.
Cc1oc(-c2cccs2)nc1CNC[C@H]1O[C@@H](n2cnc(C(N)=O)n2)[C@H](O)[C@@H]1O	1	7	.	-5	-5	-1	.
Cc1noc(C)c1COc1ccc(C(=O)OCC(=O)Nc2ccc3c(c2)OCO3)cc1	80*	3	15	7	0	2	86*
O=C(COC(=O)c1cccs1)Nc1cccc(Cl)c1	91*	7	6	2	8	-15	89*
CC1CCCC(NC(=O)COC(=O)/C=C/c2ccc([N+](=O)[O-])cc2)C1C (centres undefined)	62*	9	11	4	5	-3	20
CC(C)(C)C1CCC(=NOC(=O)c2ccc(F)cc2)CC1 (centres undefined)	81*	6	5	8	5	6	84*
Cc1cn([C@H]2C[C@H](O)[C@@H](CNS(=O)(=O)c3ccc(NS(=O)(=O)N(C)C)cc3)O2)c(=O)[nH]c1=O	.	.	.	7	.	3	.
O=C(CCC(C(=O)c1ccccc1)c1ccccc1)c1ccccc1 (centres undefined)	.	.	.	6	.	10	.
COc1ccc(/C=C/C(=O)OCC(=O)Nc2cccc(S(=O)(=O)NC3=NCCCCC3)c2)cc1	68*	9	3	-11	-2	-10	50*
Cc1ccc(C(=O)OCC(=O)NC2CC2)s1	70*	10	8	-16	4	8	55*
